Measured values pooled from the literature.
Protocols differ between the studies behind these lines.
Target: Myosin light chain kinase (MYLK3, Homo sapiens, UniProt Q32MK0)
Residues used in one study (Q32MK0 1-819): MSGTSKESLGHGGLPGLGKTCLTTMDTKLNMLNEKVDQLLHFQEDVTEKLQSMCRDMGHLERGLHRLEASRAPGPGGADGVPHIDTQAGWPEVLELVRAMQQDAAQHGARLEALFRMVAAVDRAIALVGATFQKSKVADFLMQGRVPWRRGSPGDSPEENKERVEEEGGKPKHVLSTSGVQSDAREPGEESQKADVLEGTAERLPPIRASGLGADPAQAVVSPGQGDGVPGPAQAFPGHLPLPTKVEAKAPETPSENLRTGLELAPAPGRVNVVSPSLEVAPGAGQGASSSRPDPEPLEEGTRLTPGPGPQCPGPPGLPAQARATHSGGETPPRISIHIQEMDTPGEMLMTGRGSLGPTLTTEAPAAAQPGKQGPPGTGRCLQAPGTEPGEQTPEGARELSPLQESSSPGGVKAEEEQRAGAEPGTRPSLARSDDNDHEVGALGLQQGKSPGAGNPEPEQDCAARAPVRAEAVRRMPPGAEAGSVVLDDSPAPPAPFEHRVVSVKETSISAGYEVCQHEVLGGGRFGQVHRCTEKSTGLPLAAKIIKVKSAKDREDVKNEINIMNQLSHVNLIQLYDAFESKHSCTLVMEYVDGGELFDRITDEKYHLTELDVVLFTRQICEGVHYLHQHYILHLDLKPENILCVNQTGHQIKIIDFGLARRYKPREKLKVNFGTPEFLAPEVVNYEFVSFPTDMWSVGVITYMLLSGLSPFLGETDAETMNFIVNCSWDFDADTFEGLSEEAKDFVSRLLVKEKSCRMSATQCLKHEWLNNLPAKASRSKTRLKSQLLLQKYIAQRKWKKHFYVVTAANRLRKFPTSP

Structure (SMILES)	assay	conditions	quantity	value
CC(C)(C)c1nc2c(s1)c1nc(N)ncc1c1ccc(NS(=O)(=O)c3c(F)cccc3F)c(F)c12	enzyme activity, inhibitor, radiometric	1 µM	remaining activity	93%
CC(C)(O)[C@H]1CC[C@H](Nc2ccc3ncc(-c4cccc(C(F)(F)F)c4)n3n2)CC1	enzyme activity, inhibitor	1 µM	remaining activity	100%
Cc1cnn2ncc(-c3ccnc(N(C)C)n3)c2c1	binding	1 µM	remaining binding	96%
O=C1CCc2cc(Nc3cc(OC4CCOCC4)c([N+](=O)[O-])cc3Cl)ccc2N1	cell-free assay, competition with immobilised ligand	1 µM	remaining binding	100%
F[C@@H]1CCN(c2nccc(-c3cnn4ncccc34)n2)C1	binding	1 µM	remaining binding	100%
CC(C)(C)c1nc(-c2cccc(NS(=O)(=O)c3c(F)cccc3F)c2F)c(-c2ccnc(N)n2)s1	enzyme activity, inhibitor, radiometric	1 µM	remaining activity	100%
Cc1ccc(C(=O)Nc2ccc(CN3CCN(C)CC3)c(C(F)(F)F)c2)cc1C#Cc1cnc2cccnn12	enzyme activity, inhibitor	23.5 nM	remaining activity	99%
O=C(Nc1cnn(-c2csc(C(=O)NC3COC3)c2)c1)Nc1ccccc1Cl	enzyme activity, inhibitor	5 µM	remaining activity	95.1%
CO[C@@H](C)c1c(Nc2ccc([C@@H](N(C)C(=O)C3CCS(=O)(=O)CC3)C(F)(F)F)cc2)cnc2cc(Cl)nn12	cell-free assay, competition with immobilised ligand	1 µM	remaining binding	87%
Nc1ncnc2occ(-c3ccc(NC(=O)Nc4cc(C(F)(F)F)ccc4F)cc3)c12	cell-free assay, inhibitor	20 µM	remaining signal	0.15%
